# Rows were chosen to be rich in hits. Some 3.7% of all compounds tested hit in one or more screens of this group.
# NR3A LBD binder: modulators (binders) of human NR3A ligand-binding domain; NR3A LBD differential scanning fluorimetry, Tm shift; 0% = protein alone, 100% = glycine-bound protein; Tm shift relative to glycine control, % at 25 µM; hit rate 2.5% among 340,000;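 active = melting temperature shift of at least 10% of the positive control shift, at one fixed dose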
# proCasp3 act: activators of human procaspase-3; P42574; recombinant procaspase-3 D3A, Ac-DEVD-pNA absorbance 405 nm; activation, % at 8.5 µM; hit rate 0.11% among 330,000;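 active = activation above the mean of all tested compounds plus 3 SD, cut at about 21% in these data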;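 note: 0% = DMSO alone and 100% = DMSO wells spiked with extra 5 µM PC-3 D3A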
# Target sequence (P42574 whole entry D9A/D28A/D175A): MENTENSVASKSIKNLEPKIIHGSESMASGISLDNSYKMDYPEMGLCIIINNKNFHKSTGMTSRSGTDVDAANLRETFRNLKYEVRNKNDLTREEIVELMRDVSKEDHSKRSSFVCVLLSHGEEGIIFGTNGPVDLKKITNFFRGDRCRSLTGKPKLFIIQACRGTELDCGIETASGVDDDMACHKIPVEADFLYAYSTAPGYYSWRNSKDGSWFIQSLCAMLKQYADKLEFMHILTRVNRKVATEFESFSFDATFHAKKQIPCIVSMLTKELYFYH
#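 Assay system – Procaspase-3 D3A mutant, all three cleavage aspartates alanine · Controls – DMSO-only low control, 5 µM PC-3 D3A high control · Schedule – 1 h compound preincubation, 2 h substrate hydrolysis at 25 °C · Signal – 405 nm absorbance of p-nitroaniline, reads at 0 and 120 min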
# aDG glyco up: increases alpha dystroglycan glycosylation; Pro5-aDG cells, alpha-DG glycosylation AlphaScreen (IIH6); 0% Pro5, 100% B10-LARGE cell signal; activation, % at 10 µM; hit rate 0.22% among 360,000;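 active = activation of at least 8% versus controls, or a plate z-score of at least 8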;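 note: Pro5 are CHO cells carrying HIG-tagged alpha-DG that lacks glycosylation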
# proCasp7 act: activates human procaspase-7, counter-screen for procaspase-3 activators. recombinant procaspase-7, Ac-DEVD-pNA absorbance 405 nm; D23A/D198A/D206A triple mutant, cannot self-cleave; scale: DMSO 0, 5 µM enzyme 100. activation, % at 8.5 µM. hit rate 0.093% among 330,000. AID 463210;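 active = percent activation above the screen-wide mean plus 3 SD, cut at about 25% in these data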
# Target sequence (P55210 whole entry D23A/D198A/D206A): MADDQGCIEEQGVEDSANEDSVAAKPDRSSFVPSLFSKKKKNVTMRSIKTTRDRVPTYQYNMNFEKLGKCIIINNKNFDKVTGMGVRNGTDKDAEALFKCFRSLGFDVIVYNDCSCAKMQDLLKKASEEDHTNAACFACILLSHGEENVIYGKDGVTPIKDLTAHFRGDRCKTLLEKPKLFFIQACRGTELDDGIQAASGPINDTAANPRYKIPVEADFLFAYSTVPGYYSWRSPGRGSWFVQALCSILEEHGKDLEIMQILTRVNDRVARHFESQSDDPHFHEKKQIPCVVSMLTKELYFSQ
#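 Assay system: Uncleavable procaspase-7 mutant enzyme; Input: 2 µM procaspase-7 mutant as dispensed; Also added: DEVD-pNA substrate; Medium: Zinc-free HEPES pH 7.4 with 300 mM NaCl, 0.01% Triton X-100; Timing: 1 h compound preincubation, 2 h substrate cleavage, 25 °C; Measured by: Epi-absorbance of released pNA at 405 nm, two timepoints.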
# MPTP block: blocks calcium-induced mitochondrial swelling; inhibition, % at 10 µM; hit rate 1.4% among 360,000; isolated mouse mitochondria, Ca2+ swelling absorbance, 30 min; AID 602449;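 active = inhibition of 50% or more, scaled per plate between neutral and stimulator controls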;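 note: 0% = DMSO wells given calcium and 100% = 1 mM EGTA wells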
# Starred values were filed as active, the others as inactive; / = no result shown; ! = repeats disagree.
SMILES,NR3A LBD binder,proCasp3 act,aDG glyco up,proCasp7 act,MPTP block
CN(CCc1ccccc1)C(=O)c1[nH]c(C(F)(F)F)nc1-c1ccccc1,/,/,-0.2,/,-1.2
NC(=O)[C@H]1CC2(CC(c3cccc(NC(=O)COc4ccc(Cl)cc4)c3)=NO2)CN1C(=O)C(c1ccccc1)c1ccccc1 (stereo partly specified),11.5*,-3.9,1.9,-0.4,-3.4
O=C(CSc1nnc(SCc2ccc(Cl)cc2)s1)N/N=C/c1c[nH]c2ccccc12,23.8*,-2.7,0.0,-4.3,0.5
COc1ccc(NC(=O)c2cccc([N+](=O)[O-])c2)cc1,-7.0,12.7,-0.2,-1.9,2.1
CC(=O)Nc1ccc(Nc2nc(-c3c(C)nc4ccccn34)cs2)cc1,13.5*,-0.1,-0.2,-4.4,31.3
CCOc1ccc(/C=C(\C(=O)O)c2ccc(S(=O)(=O)N3CCCCC3)s2)cc1OC,17.6*,9.2,0.0,10.3,1.3
O=C(N/N=C/c1cccnc1)c1cccc(Br)c1,-6.7,/,0.2,/,0.6
CCCCNC(=O)C1(C)CCN1C(=O)c1cncc(Br)c1 (stereo unspecified),/,/,-0.3,/,0.3
O=c1c2ccccc2oc2ccc(-c3ccc4[nH]ccc4c3)cc12,18.4*,-1.8,0.5,-2.8,0.7
COc1ccc(/C=C/C(=O)O/N=C(\N)c2ccccn2)cc1OC,0.1,5.2,0.1,-9.0,-1.7
Cc1ccc(C)c(N2CCN(C(=O)CCc3nc(-c4cccc(Cl)c4)no3)CC2)c1,16.8*,2.7,-0.3,3.7,0.9
COc1ccc(F)cc1-c1cc(NC(C)=O)c2ncc(-c3cccc(C(F)(F)F)c3)n2c1,/,/,0.1,/,-0.2
COc1ccccc1[C@H]1C(c2cccc(Cl)c2)=NN(c2ccccc2)[C@@H]1CO,-6.5,17.4,1.5,-19.4,0.3
O=C(NCCSCc1ccco1)Nc1ccc(Cl)cc1,-27.4,-3.4,1.4,3.6,1.8
COc1ccc2c(c1)C(=O)N(Cc1ccccc1)C(=O)C2(C)C,-4.0,-0.8,0.0,-4.2,0.9
CC(=O)OC[C@@H]1CN(Cc2ccccc2)C[C@H](n2cnc3c(N4CCOCC4)ncnc32)O1,/,/,-0.1,/,-0.5
O=c1c2[nH]c3ccccc3c2ncn1CCC1=CCCCC1,-1.9,6.9,0.0,-1.0,0.9
Cn1c(SCC(=O)Nc2cccc(F)c2)nnc1-c1cc2ccccc2o1,11.0*,7.9,-0.2,8.9,-0.2
COc1ccc(S(=O)(=O)Nc2c(C)nn(C)c2C)cc1Br,-0.2,9.0,0.6,4.9,0.5
Cc1ccc(C)c(N2CCN(C(=O)CCc3nc(-c4ccc(Br)cc4)no3)CC2)c1,17.2*,-3.7,-0.2,0.6,-0.6
CCNC(=S)Nc1ccc2ncoc2c1,-0.1,7.7,2.3,-2.7,-0.2
O=C(CCc1nc(-c2ccccc2F)no1)NC1CCN(Cc2ccccc2)CC1,8.7,8.9,0.4,5.7,2.6
CC(C)(CO)NCC(O)COc1ccc2c(c1)CCC2 (stereo unspecified),0.2,6.0,0.0,-7.2,0.0
O=[N+]([O-])c1cnccc1-n1nnc2ccccc21,/,/,0.1,/,1.7
O=C(Cn1c2c(sc1=O)C1c3ccccc3OCC1CS2)Nc1ccc(Cl)cc1 (stereo unspecified),13.1*,-0.7,0.4,-17.9,3.8
SMILES,NR3A LBD binder,proCasp3 act,aDG glyco up,proCasp7 act,MPTP block
C=C1c2cccc(O)c2C(O)=C2C(=O)[C@]3(O)C(O)=C(C(N)=O)C(=O)[C@@H](N(C)C)[C@@H]3[C@@H](O)[C@H]12,-5.8,9.1,-0.4,-16.5,5.2
CCc1nnc(NC(=O)CSc2ccc(-c3nc4ccccc4[nH]3)cn2)s1,19.0*,-0.4,0.0,-3.4,0.1
Nc1nonc1-n1nnc(C(=O)N/N=C/c2cccnc2)c1CSC1=NCCS1,-2.4,-10.2,-0.1,1.2,7.2
CC(C)C[C@H]1CN(CCCC[C@@H]2CNC(=O)C(=O)N2Cc2ccccc2)C(=O)C(=O)N1CCc1ccccc1,/,/,0.0,/,-0.1
Cc1[nH]c2ccccc2c1N=Nc1ccccc1F,13.0*,-2.8,-0.5,-2.6,3.0
CCC(C)C(Nc1ccc(C(=O)OC)cc1[N+](=O)[O-])C(=O)OC (stereo unspecified),11.9*,0.1,-0.2,-2.7,2.2
COc1ccccc1CNC(=O)C1CC2Cn3c(nc4cc5ccccc5cc43)C2N1C (stereo unspecified),1.4,-4.8,0.2,-2.5,0.0
CC(=O)Nc1ccc(-c2ccnc3c2CC(C(=O)NCc2cccc(Cl)c2)O3)cc1 (stereo unspecified),/,/,-0.2,/,0.2
O=C(COc1ccc(Cl)cc1)Nc1ccc(C(=O)O)cc1NC(=O)COc1ccc(Cl)cc1,10.2*,7.3,0.5,8.4,1.6
Cc1ccc(S(=O)(=O)NC(=O)C2(C)CCN2C(=O)Cc2ccc(C(C)(C)C)cc2)cc1 (stereo unspecified),/,/,-0.2,/,0.5
COc1ccc(CN2C(=O)C(CC(=O)NCCCCc3ccccc3)CC(C(=O)N3CCCCCC3)=C2C)cc1 (stereo unspecified),/,/,-0.1,/,-1.0
COc1ccc(/C=C2\SC(=S)NC2=O)cc1OS(=O)(=O)c1ccc(NC(C)=O)cc1,18.1*,/,-0.1,/,0.4
CC(=O)Nc1ccc(S(=O)(=O)Oc2cccc(/C=C3\SC(N)=NC3=O)c2)cc1,36.2*,4.5,-0.7,2.4,0.2
NC(=O)c1cccc(-c2ccnc3c2CC(C(=O)Nc2cccc(Oc4ccccc4)c2)O3)c1 (stereo unspecified),/,/,0.4,/,-0.7
CC(/C=N/NC(=O)COc1ccccc1C)=N\NC(=O)COc1ccccc1C,12.5*,-1.3,0.1,5.4,2.1
COc1ccc(NC(=O)c2cccc(F)c2)cc1Cl,10.5*,-4.0,0.8,8.0,-1.7
Cc1ccc(-c2nc3cc(NS(=O)(=O)c4ccc(C)cc4)ccc3o2)cc1,11.7*,8.6,0.0,-1.2,-1.5
COc1cc(CNCCSc2nnnn2C)cc(Br)c1OCc1ccc(F)cc1,-1.1,-0.6,0.9,8.2,6.2
COc1ccc(NC(=O)CSc2ncnc3c2cnn3CCc2ccccc2)cc1,-0.4,3.2,0.1,-6.8,-5.2
CC(C)(C)C1CCN2CCCC(c3ccccc3)(C1)C2=O (stereo unspecified),/,/,0.0,/,0.3
O=C(O)CCN1C(=O)/C(=C/c2cn(-c3ccccc3)nc2-c2cccs2)SC1=S,29.1*,/,0.3,/,0.1
COc1ccccc1-n1c(SCC(=O)Nc2ccccc2C)nc(O)cc1=O,1.5,3.9,-0.1,4.5,-1.2
Cn1c(CCCOc2ccc(Cl)cc2Cl)nnc1SCC(=O)Nc1ccc(F)c(Cl)c1,23.8*,-0.4,0.1,6.4,4.7
Cc1cc(C)c(N2C(=O)CC(Sc3ccccc3N)C2=O)c(C)c1 (stereo unspecified),/,/,0.4,/,0.2
O=C(NCc1ccccc1Cl)c1[nH]c(C(F)(F)F)nc1-c1ccccc1,/,/,0.0,/,2.7
O=C(CNS(=O)(=O)c1cccc(Cl)c1)Nc1ccc(-c2nc3ccccc3s2)cc1,23.2*,-3.4,0.2,-5.0,36.7

# Compound activity from PubChem.
